# Assay results reported in ChEMBL document CHEMBL1143989, “New anti-viral drugs for the treatment of the common cold” (Bioorg Med Chem, 2008).
# The source made the active and inactive calls. No cut-off for these calls is given here.
# Key:
# [1] = Inhibition of HRV 3C protease; parameters: species or system Human rhinovirus sp.
# [2] = Cytotoxicity against human HeLa cells after 5 days; assay type: cell-based; settings: read-out: Maximal non-toxic dose 50
# Method in brief: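 HeLa (Ohio strain) cells plated at about 10^4 cells per ml in 24-well plates, kept at 33 °C in 3% CO2 in DMEM with 1% non-essential amino acids and 10% FCS. Exposed to decreasing compound concentrations for 5 days; viability read by neutral red uptake. MNTD50 (dose inhibiting less than 50% replication vs control) obtained by regression; triplicate.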
# [3] = biological target: T1, Human rhinovirus A protease (Human rhinovirus sp.) (UniProt Q4U254); test: Inhibition of HRV14 3C protease in presence of dithiothreitol; settings: rhinovirus B14
# T1 sequence (whole entry): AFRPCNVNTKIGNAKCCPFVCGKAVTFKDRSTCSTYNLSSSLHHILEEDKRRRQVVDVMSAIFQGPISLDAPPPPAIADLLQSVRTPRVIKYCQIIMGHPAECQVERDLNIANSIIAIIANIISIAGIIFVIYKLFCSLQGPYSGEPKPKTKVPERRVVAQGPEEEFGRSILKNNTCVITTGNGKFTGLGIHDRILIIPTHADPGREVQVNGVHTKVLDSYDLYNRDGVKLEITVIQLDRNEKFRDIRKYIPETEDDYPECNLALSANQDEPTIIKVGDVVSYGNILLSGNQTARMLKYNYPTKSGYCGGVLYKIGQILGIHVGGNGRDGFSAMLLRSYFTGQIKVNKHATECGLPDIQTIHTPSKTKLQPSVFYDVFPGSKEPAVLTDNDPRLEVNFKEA
# [4] = biological target: T1, Human rhinovirus A protease (Human rhinovirus sp.); test: Inhibition of HRV14 3C protease at 10 uM; settings: rhinovirus B14
# Method in brief: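 Recombinant HRV14 3C protease at 0.7 uM with EALFQ-pNA chromogenic substrate, compound at 10 µM final, 1% DMSO final. Buffer: 25 mM Hepes pH 7.5, 150 mM NaCl, 0.12 mM DTT, 1 mM EDTA. Started by adding enzyme; A405 read at 0 and 60 min at 30 °C. Percent inhibition vs uninhibited control; duplicates, mean ± SD.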
# [5] = biological target: T1, Human rhinovirus A protease (Human rhinovirus sp.); test: Inhibition of HRV14 3C protease at 1 uM; settings: rhinovirus B14
# [6] = biological target: T1, Human rhinovirus A protease (Human rhinovirus sp.); test: Inhibition of HRV14 3C protease at 0.1 uM; settings: rhinovirus B14
# [7] = tested on: rhinovirus B14; test: Antiviral activity against HRV14; assay type: functional, organism-based; settings: Rhinovirus B; read-out: ID50 (the source's name)
# Method in brief: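 HeLa (Ohio) monolayers at 33 °C, 3% CO2, in DMEM with 1% non-essential amino acids and 10% FCS. Infected with HRV-14 at MOI 0.1, then decreasing compound amounts added. After 24 h, freeze-thaw; supernatant titrated under 2% nutrient agar and plaques counted after neutral red staining. ID50 derived from plaque counts.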
# [8] = biological target: T1, Human rhinovirus A protease (Human rhinovirus sp.); test: Inhibition of HRV14 3C protease at 0.16 to 100 uM; settings: rhinovirus B14
# Method in brief: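 Colorimetric HRV14 3C protease assay: 0.7 uM enzyme, EALFQ-pNA substrate, Hepes pH 7.5 buffer with 0.12 mM DTT and 1 mM EDTA. Compound tested across 0.16 to 100 µM; p-nitroaniline release read at 405 nm after 60 min at 30 °C.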
# [9] = tested on: Human alphaherpesvirus 2; test: Antiviral activity against HSV2; assay type: functional, organism-based
# [10] = tested on: Influenza A virus; test: Antiviral activity against WSN influenza A virus; assay type: functional, organism-based
# Method in brief: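 Cell-based antiviral test in the VERO/MDCK cell set, run on 24-well plates by analogy with the HeLa/rhinovirus method. Activity was scored after 48 h of incubation at 37 °C under 5% CO2.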
# [11] = biological target: T1, Human rhinovirus A protease (Human rhinovirus sp.); test: Inhibition of HRV14 3C protease at 1 mM; settings: rhinovirus B14
Structure (SMILES),Activity [3],inhibition [4] [%],inhibition [5] [%],inhibition [6] [%],further results
NC(=O)CCN(NC(=O)[C@H](Cc1ccccc1)NC(=O)OCc1ccccc1)C(=O)CBr,,,,,IC50 [1]: 48 nM
CCOC(=O)CCn1c(=O)c2ccccc2n(CC(=O)c2ccccc2)c1=O,,,,,IC50 [1]: 55400 nM
NC(=O)c1cc(Cc2ccc3ccccc3c2)cc(C(=O)CCl)c1,inactive,81,61,25,MNTC at 120 h [2]: 0.75 µg/mL; IC50 [7]: > 0.75 µg/mL
NC(=O)c1cc(Cc2ccc3ccccc3c2)cc(C(=O)CBr)c1,inactive,83,39,12,
NC(=O)c1cc(C(=O)CBr)cc(C(=O)Nc2ccccc2)c1,inactive,86,27,8,
NC(=O)c1cccc(C(=O)C(F)(F)F)c1,,,,,Activity [8]: inactive
NC(=O)c1cc(Cc2ccccc2)cc(C(=O)CBr)c1,inactive,68,30,0,
NC(=O)c1cccc(C(=O)C(Cl)Cl)c1,,> 50,,,
NC(=O)c1cc(Cc2ccccc2)cc(C(=O)C(Br)Br)c1,inactive,75,27,14,
NC(=O)c1cc(C(=O)CBr)cc(C(=O)Nc2ccc3ccccc3c2)c1,inactive,80,19,5,
NC(=O)c1cccc(C(=O)C(Br)Br)c1,,> 50,,,
NC(=O)c1cccc(C(=O)CBr)c1,inactive,85,23,4,MNTC at 120 h [2]: > 100 µg/mL; IC50 [7]: 25 µg/mL; Activity [9]: Active; Activity [10]: Active
CC(=O)N[C@@H](CC(C)C)C(=O)N[C@@H](CC(C)C)C(=O)N[C@H](C=O)CCCNC(=N)N,,,,,inhibition [11]: 57%
CCOC(=O)/C=C/[C@H](C[C@@H]1CCNC1=O)NC(=O)[C@@H](CC(=O)[C@@H](NC(=O)c1cc(C)on1)C(C)C)Cc1ccc(F)cc1,inactive,,,,
CCOC(=O)/C=C/[C@H](CCC(N)=O)CC(=O)[C@H](Cc1ccccc1)NC(=O)[C@H](CC(C)C)NC(=O)OCc1ccccc1,,,,,IC50 [1]: 540 nM
NC(=O)c1cc(Cc2ccc3ccccc3c2)cc(C(=O)C(Br)Br)c1,,> 70,,,
O=C(CBr)c1ccc2c(c1)C(=O)NC2,inactive,70,25,0,
NC(=O)c1cccc(C(=O)CCl)c1,,> 50,,,MNTC at 120 h [2]: 3.12 µg/mL
NC(=O)c1cc(Cc2ccccc2)cc(C(=O)CCl)c1,inactive,91,79,14,MNTC at 120 h [2]: 0.75 µg/mL; IC50 [7]: > 0.75 µg/mL
